Data taken from ChEMBL document CHEMBL2021842, “COMPARE analysis of the toxicity of an iminoquinone derivative of the imidazo[5,4-f]benzimidazoles with NAD(P)H:quinone oxidoreductase 1 (NQO1) activity and computational docking of quinones as NQO1 substrates” (Bioorg Med Chem, 2012).

Tests used:
SN12C = experiment: Growth inhibition of human SN12C cells; type: functional
Procedure, shortened: (§1)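 This is the second, five-dose stage of the NCI DTP 60-cell-line screen. GI50 is the concentration that inhibits cell growth by 50%, derived for each cell line.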

NCI/ADR-RES [1] = experiment: Growth inhibition of human NCI/ADR-RES cells assessed as cell growth at 10 uM relative to untreated control; type: functional; settings: read-out: Activity
Procedure, shortened: (§2)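 First stage of the NCI DTP 60 human tumour cell-line screen. Cells were exposed to a single dose of 10 µM. Output is reported as growth % relative to control.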

HCC 2998 [2] = experiment: Growth inhibition of human HCC2998 cells; type: functional
Procedure, shortened: (§3)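 NCI DTP 60-cell-line screen, second stage: five-dose testing across the human tumour panel. GI₅₀ taken as the concentration needed to inhibit cell growth by 50% in each cell line.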

EKVX [3] = experiment: Growth inhibition of human EKVX cells; type: functional; procedure, shortened: as §3
MDA-MB-231 = experiment: Growth inhibition of human MDA-MB-231 cells; type: functional
Procedure, shortened: (§4)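 Part of the NCI DTP 60-cell-line panel. After the single-dose stage, cells were tested at five doses. Read-out is the GI50, the concentration giving 50% inhibition of cell growth, derived for each cell line.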

IGROV-1 = experiment: Growth inhibition of human IGROV1 cells; type: functional; procedure, shortened: as §3
SF-295 [4] = experiment: Growth inhibition of human SF295 cells; type: functional; procedure, shortened: as §4
MOLT-4 [5] = experiment: Growth inhibition of human MOLT4 cells; type: functional; procedure, shortened: as §4
[6] = Growth inhibition of human Hs 578T cells assessed as cell growth at 10 uM relative to untreated control; type: functional; settings: read-out: Activity
Procedure, shortened: (§5)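 NCI DTP 60-cell-line screen, first stage: a single 10 µM dose of compound given to the human tumour panel. Result reported as percent growth relative to control, on a mean growth graph.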

HCT-116 [7] = experiment: Growth inhibition of human HCT116 cells assessed as cell growth at 10 uM relative to untreated control; type: functional; settings: read-out: Activity; procedure, shortened: as §5
SK-MEL-5 = experiment: Growth inhibition of human SK-MEL-5 cells; type: functional; procedure, shortened: as §4
SK-OV-3 [8] = experiment: Growth inhibition of human SKOV3 cells assessed as cell growth at 10 uM relative to untreated control; type: functional; settings: read-out: Activity; procedure, shortened: as §2
MDA-MB-468 [9] = experiment: Growth inhibition of human MDA-MB-468 cells assessed as cell growth at 10 uM relative to untreated control; type: functional; settings: read-out: Activity; procedure, shortened: as §2
U-251 = experiment: Growth inhibition of human U251 cells; type: functional; procedure, shortened: as §1
T47D = experiment: Growth inhibition of human T47D cells; type: functional; procedure, shortened: as §1
COLO 205 = experiment: Growth inhibition of human COLO205 cells; type: functional; procedure, shortened: as §3
[10] = Growth inhibition of human Hs 578T cells; type: functional; procedure, shortened: as §3
NCI-H23 = experiment: Growth inhibition of human NCI-H23 cells; type: functional; procedure, shortened: as §4
SK-OV-3 [11] = experiment: Growth inhibition of human SKOV3 cells; type: functional; procedure, shortened: as §4
HT-29 [12] = experiment: Growth inhibition of human HT-29 cells; type: functional; procedure, shortened: as §3
HCT-15 = experiment: Growth inhibition of human HCT15 cells; type: functional; procedure, shortened: as §3
HOP-92 = experiment: Growth inhibition of human HOP92 cells; type: functional; procedure, shortened: as §3
DU-145 = experiment: Growth inhibition of human DU145 cells; type: functional; procedure, shortened: as §3
EKVX [13] = experiment: Growth inhibition of human EKVX cells assessed as cell growth at 10 uM relative to untreated control; type: functional; settings: read-out: Activity; procedure, shortened: as §5
SF-268 [14] = experiment: Growth inhibition of human SF268 cells assessed as cell growth at 10 uM relative to untreated control; type: functional; settings: read-out: Activity; procedure, shortened: as §2
A498 = experiment: Growth inhibition of human A498 cells; type: functional; procedure, shortened: as §3
NCI-H460 = experiment: Growth inhibition of human NCI-H460 cells assessed as cell growth at 10 uM relative to untreated control; type: functional; settings: read-out: Activity; procedure, shortened: as §2
CAKI-1 = experiment: Growth inhibition of human Caki1 cells; type: functional; procedure, shortened: as §3
NCI-H522 [15] = experiment: Growth inhibition of human NCI-H522 cells; type: functional; procedure, shortened: as §4
HCT-116 [16] = experiment: Growth inhibition of human HCT116 cells; type: functional; procedure, shortened: as §3
MDA-MB-435 [17] = experiment: Growth inhibition of human MDA-MB-435 cells assessed as cell growth at 10 uM relative to untreated control; type: functional; settings: read-out: Activity; procedure, shortened: as §2
NCI/ADR-RES [18] = experiment: Growth inhibition of human NCI/ADR-RES cells; type: functional; procedure, shortened: as §4
OVCAR-8 = experiment: Growth inhibition of human OVCAR8 cells; type: functional; procedure, shortened: as §4
NCI-H226 = experiment: Growth inhibition of human NCI-H226 cells; type: functional; procedure, shortened: as §4
HT-29 [19] = experiment: Growth inhibition of human HT-29 cells assessed as cell growth at 10 uM relative to untreated control; type: functional; settings: read-out: Activity; procedure, shortened: as §5
MDA-MB-435 [20] = experiment: Growth inhibition of human MDA-MB-435 cells; type: functional; procedure, shortened: as §4
PC-3 = experiment: Growth inhibition of human PC3 cells; type: functional; procedure, shortened: as §4
SW-620 = experiment: Growth inhibition of human SW620 cells; type: functional; procedure, shortened: as §1
SNB-75 = experiment: Growth inhibition of human SNB75 cells assessed as cell growth at 10 uM relative to untreated control; type: functional; settings: read-out: Activity
Procedure, shortened: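 This is the first stage of the NCI DTP 60-human-tumour-cell-line screen, covering nine tissue types. Cells receive a single dose of the test compound, and the output is reported as mean growth %.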

[21] = Cytotoxicity against human GM00637 cells assessed as reduction in mean cell viability after 72 hrs by MTT assay; type: cell-based; settings: GM00637, 72 h
Procedure, shortened: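 SV40-transformed normal skin fibroblasts (GM00637) in MEM Eagle–Earle BSS with 15% heat-inactivated FBS, 2 mM L-glutamine, 2× amino acids and vitamins. Seeded at 10,000 cells/well and left 24 h to adhere. Ethanol-delivered compound (1% final) for 72 h at 37 °C, 5% CO₂. MTT formazan in DMSO read at 550/690 nm. Viability relative to vehicle; IC₅₀ by nonlinear regression.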

M14 = experiment: Growth inhibition of human M14 cells; type: functional; procedure, shortened: as §3
MCF7 = experiment: Growth inhibition of human MCF7 cells assessed as cell growth at 10 uM relative to untreated control; type: functional; settings: read-out: Activity; procedure, shortened: as §2
SF-295 [22] = experiment: Growth inhibition of human SF295 cells assessed as cell growth at 10 uM relative to untreated control; type: functional; settings: read-out: Activity; procedure, shortened: as §2
SK-MEL-2 = experiment: Growth inhibition of human SK-MEL-2 cells assessed as cell growth at 10 uM relative to untreated control; type: functional; settings: read-out: Activity; procedure, shortened: as §2
SK-MEL-28 = experiment: Growth inhibition of human SK-MEL-28 cells assessed as cell growth at 10 uM relative to untreated control; type: functional; settings: read-out: Activity; procedure, shortened: as §2
SF-268 [23] = experiment: Growth inhibition of human SF268 cells; type: functional; procedure, shortened: as §4
HCC 2998 [24] = experiment: Growth inhibition of human HCC2998 cells assessed as cell growth at 10 uM relative to untreated control; type: functional; settings: read-out: Activity; procedure, shortened: as §5
OVCAR-4 = experiment: Growth inhibition of human OVCAR4 cells; type: functional; procedure, shortened: as §4
TK-10 = experiment: Growth inhibition of human TK10 cells; type: functional; procedure, shortened: as §1
NCI-H522 [25] = experiment: Growth inhibition of human NCI-H522 cells assessed as cell growth at 10 uM relative to untreated control; type: functional; settings: read-out: Activity; procedure, shortened: as §2
ACHN = experiment: Growth inhibition of human ACHN cells; type: functional; procedure, shortened: as §3
MDA-MB-468 [26] = experiment: Growth inhibition of human MDA-MB-468 cells; type: functional; procedure, shortened: as §4
A549 = experiment: Growth inhibition of human A549 cells; type: functional; procedure, shortened: as §3
MOLT-4 [27] = experiment: Growth inhibition of human MOLT4 cells assessed as cell growth at 10 uM relative to untreated control; type: functional; settings: read-out: Activity; procedure, shortened: as §2

N=C1c2nc3n(c2C(=O)c2nc4n(c21)CCCC4)CCCC3
GI50 (SN12C): 1.7 µM
growth at 10 µM (NCI/ADR-RES [1]): 85.7%
GI50 (HCC 2998 [2]): 4.79 µM
GI50 (EKVX [3]): 25.1 µM
GI50 (MDA-MB-231): 39.8 µM
GI50 (IGROV-1): 42.7 µM
GI50 (SF-295 [4]): 1.74 µM
GI50 (MOLT-4 [5]): 38.9 µM
growth at 10 µM [6]: -28.6%
growth at 10 µM (HCT-116 [7]): 65.8%
GI50 (SK-MEL-5): 1.2 µM
growth at 10 µM (SK-OV-3 [8]): 95%
growth at 10 µM (MDA-MB-468 [9]): 68.1%
GI50 (U-251): 10 µM
GI50 (T47D): 17.4 µM
GI50 (COLO 205): 1.86 µM
GI50 [10]: 2.19 µM
GI50 (NCI-H23): 1.38 µM
GI50 (SK-OV-3 [11]): 33.1 µM
GI50 (HT-29 [12]): 2.75 µM
GI50 (HCT-15): 2.63 µM
GI50 (HOP-92): 43.7 µM
GI50 (DU-145): 1.41 µM
growth at 10 µM (EKVX [13]): 95.6%
growth at 10 µM (SF-268 [14]): 71.3%
GI50 (A498): 6.03 µM
growth at 10 µM (NCI-H460): 4.62%
GI50 (CAKI-1): 15.5 µM
GI50 (NCI-H522 [15]): 4.57 µM
GI50 (HCT-116 [16]): 19.5 µM
growth at 10 µM (MDA-MB-435 [17]): -82.5%
GI50 (NCI/ADR-RES [18]): 35.5 µM
GI50 (OVCAR-8): 31.6 µM
GI50 (NCI-H226): 1.74 µM
growth at 10 µM (HT-29 [19]): -13.7%
GI50 (MDA-MB-435 [20]): 0.245 µM
GI50 (PC-3): 100 µM
GI50 (SW-620): 3.72 µM
growth at 10 µM (SNB-75): -97%
IC50 [21]: 3.63 µM
GI50 (M14): 1.78 µM
growth at 10 µM (MCF7): -6.98%
growth at 10 µM (SF-295 [22]): -85.7%
growth at 10 µM (SK-MEL-2): 82.7%
growth at 10 µM (SK-MEL-28): -67.2%
GI50 (SF-268 [23]): 8.51 µM
growth at 10 µM (HCC 2998 [24]): 87.3%
GI50 (OVCAR-4): 34.7 µM
GI50 (TK-10): 70.8 µM
growth at 10 µM (NCI-H522 [25]): 10.5%
GI50 (ACHN): 30.9 µM
GI50 (MDA-MB-468 [26]): 14.8 µM
GI50 (A549): 2.04 µM
growth at 10 µM (MOLT-4 [27]): 85.4%

O=C1c2nc3n(c2C(=O)c2nc4n(c21)CCCC4)CCCC3
growth at 10 µM (NCI/ADR-RES [1]): 103%
growth at 10 µM [6]: 102%
growth at 10 µM (HCT-116 [7]): 96.8%
growth at 10 µM (SK-OV-3 [8]): 102%
growth at 10 µM (MDA-MB-468 [9]): 95.6%
growth at 10 µM (EKVX [13]): 99.9%
growth at 10 µM (SF-268 [14]): 92.3%
growth at 10 µM (NCI-H460): 95%
growth at 10 µM (MDA-MB-435 [17]): 105%
growth at 10 µM (HT-29 [19]): 104%
growth at 10 µM (SNB-75): 97%
IC50 [21]: > 5 µM
growth at 10 µM (MCF7): 101%
growth at 10 µM (SF-295 [22]): 87.9%
growth at 10 µM (SK-MEL-2): 108%
growth at 10 µM (SK-MEL-28): 118%
growth at 10 µM (HCC 2998 [24]): 88.3%
growth at 10 µM (NCI-H522 [25]): 92.3%
growth at 10 µM (MOLT-4 [27]): 111%
